Results on 14 compounds are retold here after PubChem BioAssay.

The other results are listed elsewhere or left out. Unmarked numbers belong to inactive results.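 Rule for the calls: active = mean activation of the triplicate above a set limit carried over from the primary screen, none filed active; inactive = the rest.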

Sequence of Oxysterols receptor LXR-beta (Homo sapiens) (P55055 whole entry, looked up, the tested form may be a part): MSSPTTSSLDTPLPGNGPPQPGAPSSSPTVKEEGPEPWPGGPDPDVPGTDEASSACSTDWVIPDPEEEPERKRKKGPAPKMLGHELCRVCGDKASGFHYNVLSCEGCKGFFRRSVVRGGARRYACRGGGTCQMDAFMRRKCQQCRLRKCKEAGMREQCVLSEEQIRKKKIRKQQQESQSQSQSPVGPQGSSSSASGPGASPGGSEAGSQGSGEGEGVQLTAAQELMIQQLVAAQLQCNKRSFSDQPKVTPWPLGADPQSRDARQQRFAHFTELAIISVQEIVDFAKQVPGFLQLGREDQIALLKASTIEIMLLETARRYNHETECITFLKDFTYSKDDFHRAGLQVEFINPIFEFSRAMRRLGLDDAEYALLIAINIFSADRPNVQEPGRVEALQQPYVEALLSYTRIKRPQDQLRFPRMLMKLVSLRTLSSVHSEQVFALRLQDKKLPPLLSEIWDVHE

This test addresses Oxysterols receptor LXR-beta (Homo sapiens) (UniProt P55055). As to the kind of experiment: nonspecific reporter activation via LXR – cell-based, luminescence, HEK293, H. glycines campaign, counter-screen for hgDAF-12 agonist project, confirmation (AID 743051). The note with it: HEK293 Gal4-LXR luciferase reporter, 24 h; at 6.8 µM; hits give high values. In short, it runs like this: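 Assay system: Gal4-LXR luciferase reporter HEK293 cells; times: 3 h cell plating, then 24 h compound exposure at 37 °C; signal: luciferase luminescence; benchmarks: DMSO low control, 0.68% final; replication: n 3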
In general terms: A counterscreen serves to expose hits that act by an unwanted route or on another target.
Regarding `O=C(NCCCn1ccnc1)c1cc(-c2ccccc2)on1`, the activation was 0.27%.

For the compound `CCc1ccc(NC2Nc3cc(C)nn3S2)cc1` (centres undefined), the activation was 0.76%. Under `CC(=O)Nc1cccc(-c2csc(Nc3cccc(C)n3)n2)c1` stands 1.17%. Under `Clc1ccc(Nc2nc(-c3cccs3)cs2)nc1` stands 0.65%; under `CN(C)c1ccnc2sc(C(=O)c3ccccc3)c(N)c12`, 0.47%; under `NC(=O)Cc1ccc2sc(-c3ccccc3)nc2c1`, 0.66%. Take `COc1ccc2nc(SCc3ccccc3)nc(C)c2c1`: the activation is 1%. To `O=C(Nc1ccc2c(c1)CCC2)c1ccc(Br)s1` belongs 1.14%; to `Cc1ccc(NC(=O)c2csc3c2CCCC3)cc1`, 0.8%. To `COc1ccc(C2Nc3ccccc3C(=O)N2c2ccc(Cl)cc2)cc1Cn1cc([N+](=O)[O-])cn1` (centres undefined) belongs 0.5%. Under `COc1ccc(-c2csc(-c3cccs3)n2)cc1OC` stands 0.79%; under `Cc1ccccc1Nc1nc(N)nc(CSc2ccccc2)n1`, 0.84%; under `c1ccc(Nc2nc(-c3ccncc3)cs2)nc1`, 0.86%. `Cc1cccc(NC(=O)Nc2ccc3c(c2)OCO3)n1`: the activation was 0.79%.
